# Source: PubChem BioAssay (several laboratories)
# RBBP9 inh: inhibitors of human serine hydrolase RBBP9; O75884; recombinant RBBP9, FP-Rh probe fluorescence polarization; inhibition, % at 7.94 µM; actives 0.2% (n = 220,000);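 active means inhibition above the campaign mean of all tested compounds plus 3 SD, cut at about 14% in these data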;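 further: plate controls were DMSO wells with RBBP9 for no effect and wells lacking RBBP9 protein for full effect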
# Target sequence (O75884 whole entry, looked up): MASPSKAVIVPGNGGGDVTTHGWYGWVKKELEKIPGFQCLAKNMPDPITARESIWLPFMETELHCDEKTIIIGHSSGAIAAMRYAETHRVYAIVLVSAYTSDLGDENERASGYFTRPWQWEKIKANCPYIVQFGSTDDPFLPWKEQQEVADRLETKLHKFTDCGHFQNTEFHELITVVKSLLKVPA
#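 System: RBBP9 protein / Buffer or medium: Tris/NaCl buffer pH 8.0 with 0.1% Pluronic / Probe or stimulus: Serine-hydrolase probe FP-Rh, 375 nM pre-mixing / Dosing: 7.94 µM single dose, 0.794% DMSO / Times: enzyme-compound preincubation 30 min, then probe labeling 45 min, 25 °C / Technique: fluorescence polarization (mP), excitation 525 nm, emission 598 nm / Replication: singlicate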
# ROMK mod: modulates human ROMK potassium channel activity | P48048 | Tet-inducible ROMK, thallium flux fluorescence; actives lie on both sides | B-score at 10 µM | actives 2% (n = 130,000) | AID 1918;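 active means signal ratio slope over the read window, or its plate-corrected B-score, at least 3 SD from the plate mean, either direction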;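 further: B-score of the F/F0 ratio slope over 7 to 12 s after thallium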
# Target sequence (P48048 whole entry, looked up): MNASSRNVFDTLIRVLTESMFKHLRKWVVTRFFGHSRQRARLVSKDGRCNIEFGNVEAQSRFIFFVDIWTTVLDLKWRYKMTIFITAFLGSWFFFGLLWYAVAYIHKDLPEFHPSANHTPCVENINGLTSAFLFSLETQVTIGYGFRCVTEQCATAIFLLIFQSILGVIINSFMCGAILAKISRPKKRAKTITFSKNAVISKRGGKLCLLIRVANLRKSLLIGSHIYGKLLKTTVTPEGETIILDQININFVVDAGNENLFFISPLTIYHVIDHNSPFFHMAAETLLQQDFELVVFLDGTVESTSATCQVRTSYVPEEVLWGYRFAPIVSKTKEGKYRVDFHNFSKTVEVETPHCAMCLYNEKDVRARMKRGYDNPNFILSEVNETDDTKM
# p47phox inh: p47phox (human) inhibition; actives 0.53% (n = 220,000); p47phox/p22phox peptide binding, fluorescence polarization, 2 h; inhibition, % at 24.7 µM; AID 1274; P14598;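 active means inhibition above about 30%, limit read from the data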;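 further: 0% = p47phox with labelled peptide and 100% = labelled peptide alone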
# WT yeast gro inh: growth inhibition of WT yeast, mitochondrial fusion screen. mitochondrial fusion phenotypic screen, WT strain. inhibition, % at 10 µM. actives 2.1% (n = 190,000). AID 1362; in the data active means inhibition above about 58%; tested in S. cerevisiae
# 14-3-3 Bad inh: disrupts binding of bovine 14-3-3 zeta to phospho-Bad peptide. P63103. TR-FRET 14-3-3zeta/Dy647-pBad peptide displacement, 1 h. inhibition, % at 21.7 µM. actives 0.71% (n = 220,000). AID 781;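 active means inhibition above about 70%, limit read from the data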;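 further: 0% = full 14-3-3 plus peptide FRET controls and 100% = background without 14-3-3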
# Target sequence (P63103 whole entry, looked up): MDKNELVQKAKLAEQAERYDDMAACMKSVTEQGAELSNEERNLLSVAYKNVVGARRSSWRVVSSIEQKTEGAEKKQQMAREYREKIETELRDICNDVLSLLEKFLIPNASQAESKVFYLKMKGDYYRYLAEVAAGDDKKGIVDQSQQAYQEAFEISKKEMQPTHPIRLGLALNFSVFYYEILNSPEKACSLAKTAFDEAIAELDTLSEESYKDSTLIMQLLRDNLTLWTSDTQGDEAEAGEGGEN
# Cl transport mod: KCC2 (human) Cl- transport modulation; actives 2.2% (n = 190,000); KCC2 cells, thallium flux FluoZin-2 fluorescence; B-score of Tl+ flux slope (higher = more flux/activation; lower = inhibition) at 10 µM;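 active means thallium flux slope and its plate-corrected score both differing from the plate sample mean at a set confidence after two filtering rounds, in either direction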;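 further: slope of fluorescence scaled to starting intensity during 10 to 20 s after thallium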
# KCC2 secondary: confirmation of human KCC2 transport modulators; shares compounds with Cl transport mod; HEK293-KCC2, thallium flux, FluoZin2 fluorescence; stronger effect = higher value; normalised thallium flux (F/F0 slope) at 10 µM; actives 15% (n = 3,700);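 active means thallium flux slope above the same plate's solvent-only control mean plus 3 SD; inconclusive means the two replicate wells disagree; inactive means no significant difference from solvent-only control wells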
# KCC2 bumet counter: thallium flux despite bumetanide block in KCC2 cells, secondary assay 3; actives 49% (n = 3,700); HEK293-KCC2 + bumetanide/ouabain, thallium flux FluoZin2; stronger effect = higher value; normalized thallium flux at 10 µM; shares compounds with Cl transport mod;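 active means thallium entry rate above the same plate's blocked-transporter control wells by more than 3 SD; inconclusive means the two repeat wells disagree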;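 further: raw slope of fluorescence over initial fluorescence between 10 and 20 s after thallium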
# KCC2 secondary2: confirmation of human KCC2 transport modulators; shares compounds with Cl transport mod; HEK293-KCC2, thallium flux FluoZin2 fluorescence; actives lie on both sides; F/F0 rise rate, 10–20 s post-thallium; normalized thallium flux at 10 µM; actives 23% (n = 3,700);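 active means thallium flux slope more than 3 SD above or below the plate's solvent-only control mean, mostly below; inconclusive means the two repeat wells disagreed; inactive means no significant shift from solvent-only controls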;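 further: raw slope with 0.1% DMSO as baseline and bumetanide as block control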
# HEK counter1: acts in parental HEK cells, KCC2 counter-screen; shares compounds with Cl transport mod; HEK293 parental cells, thallium flux FluoZin2, ouabain; baseline-ratio fluorescence slope, 10–20 s after thallium; thallium flux rate (normalised fluorescence) at 10 µM; actives 46% (n = 3,700); AID 1716;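 active means thallium flux rate significantly above the same plate's solvent-only control wells, beyond their mean plus 3 SD; inconclusive means the two replicate wells gave conflicting results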
# KCC2 retest ouab: modulates human KCC2 on retest with ouabain. HEK293-KCC2, thallium flux FluoZin2 fluorescence; bidirectional: low = inhibitor, high = activator. raw Tl+ flux slope (below DMSO = inhibition, above = activation) at 10 µM. actives 48% (n = 3,700). shares compounds with Cl transport mod. AID 1717;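 active means thallium flux slope beyond 3 SD from same-plate DMSO control mean in most replicates, usually higher, sometimes lower; inconclusive means repeat tests gave conflicting results; inactive means no significant difference from controls in most replicates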;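 further: slope of initial-normalized fluorescence between seconds 10 and 20 after thallium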
# HEK293 Tl flux2: counter-screen for KCC2 modulators: effect in parental HEK293 cells. shares compounds with Cl transport mod. thallium flux FluoZin-2 fluorescence slope. thallium flux slope at 10 µM. actives 33% (n = 3,700). AID 1718;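 active means thallium flux slope above the same plate's solvent-control mean plus 3 SD in both duplicate wells; inconclusive means duplicate wells that disagreed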;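 further: run without ouabain in cells lacking the KCC2 cotransporter; slope of fluorescence scaled to its starting value between 10 and 20 s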
# Active calls of the source: *; ? = inconclusive; nt = not tested or not shown. A selection: hits, their analogues and other compounds. The true share with any hit is near 5.8%.
SMILES,RBBP9 inh,ROMK mod,p47phox inh,WT yeast gro inh,14-3-3 Bad inh,Cl transport mod,KCC2 secondary,KCC2 bumet counter,KCC2 secondary2,HEK counter1,KCC2 retest ouab,HEK293 Tl flux2
CCc1nnc(NC(=O)C2CCCN(S(=O)(=O)c3ccccc3)C2)s1 (stereo unspecified),10.2,1.41,-10.1,11.8,-6.8,nt,?,0.00543,0.0298,0.00713,0.0192,0.0103
CNC(=S)N/N=C(\C)c1ccc(Cl)c(Cl)c1,-1.0,-0.00744,-8.0,27.9,-3.4,6.63*,0.00536,0.0324*,0.0376,0.0181*,0.0317*,0.0185*
O=C(NC(=S)NNC(=O)c1cnccn1)c1ccc(Cl)cc1,-7.4,1.18,-3.7,nt,-6.6,9.13*,0.0124,0.0131*,0.0355,?,?,?
O=C(CNS(=O)(=O)c1ccccc1)NCC(=O)OCc1ccc(Cl)cc1,-0.1,nt,1.4,nt,0.4,-2.14,nt,nt,nt,nt,nt,nt
Cc1cc2c(cc1C)C(c1ccsc1)CC(=O)N2 (stereo unspecified),-6.7,-1.21,-5.0,11.9,2.4,0.336,nt,nt,nt,nt,nt,nt
c1ccc2c(c1)N1CCCN=C1N2CCN1CCCCC1,-5.4,-0.512,2.8,1.6,0.2,0.0687,nt,nt,nt,nt,nt,nt
CC(/C=N/n1c(-c2ccco2)n[nH]c1=S)=C\c1ccco1,-7.4,nt,8.7,35.3,-5.2,4.74*,0.00815,0.0273*,0.0383,0.0183*,0.0281*,0.0204*
CC1CCN(CC(=O)Nc2ccccc2-c2ccccc2)CC1,-5.4,-0.0228,-1.1,-1.9,1.6,0.132,nt,nt,nt,nt,nt,nt
CCc1[nH]nc2c1C(c1ccc(C)o1)C(C#N)=C(N)O2 (stereo unspecified),2.5,-2.46,-9.1,-16.5,-4.1,-0.0403,nt,nt,nt,nt,nt,nt
Cc1nc2ccccn2c1C(=O)OCC#N,0.5,0.43,0.5,1.0,-8.1,-0.822,nt,nt,nt,nt,nt,nt
CN(C)c1ccc(/C=N/NC(=O)c2ccccc2O)o1,-1.2,nt,-7.0,-6.8,-21.9,5.07*,0.0104,?,0.0332,0.0106*,0.0203,0.012
O=C(COc1cccc2ccccc12)NNC(=O)c1cnccn1,-7.0,0.211,-5.9,3.7,-12.9,-0.2,nt,nt,nt,nt,nt,nt
CN1CCN(C(=O)Nc2ccc3c(c2)N(C)C(=O)c2ccccc2S3)CC1,-4.7,0.159,-33.2,0.2,-13.1,-0.016,nt,nt,nt,nt,nt,nt
COc1ccc(-c2nc(-c3ccccc3)c(-c3cccs3)[nH]2)cc1OC,-4.0,-0.16,-37.9,43.6,-15.3,-5.37*,0.00941,0.00731,0.0319,0.00426,0.0184,0.0109
COc1cc(OC)cc(C(=O)N[C@H](C(=O)OCC(=O)N2CCc3ccccc32)C(C)C)c1,-1.3,-0.254,0.6,-15.1,2.6,-0.427,nt,nt,nt,nt,nt,nt
Cc1ccc(S(=O)(=O)N2CCN(CC(=O)N(CC(C)C)c3c(N)n(CC(C)C)c(=O)[nH]c3=O)CC2)c(C)c1,2.8,nt,-12.2,-3.7,-2.8,0.462,nt,nt,nt,nt,nt,nt
COC(=O)NCC(c1cccnc1)N1CCOCC1 (stereo unspecified),-1.9,nt,-15.3,8.3,9.7,0.24,nt,nt,nt,nt,nt,nt
COc1cc(CN2CCNC(=O)C2CC(=O)N2CCc3ccccc3C2)cc(OC)c1 (stereo unspecified),1.4,-0.00252,0.2,4.2,13.2,nt,nt,nt,nt,nt,nt,nt
COCCNC(=S)N/N=C(\C)c1ccc(Cl)c(Cl)c1,-1.4,-0.382,-2.9,33.6,-7.2,6.62*,?,0.0319*,0.0355,?,0.0295*,?
CSC1=NCCN1CCOc1ccccc1,-5.9,0.248,-6.1,-6.4,-3.4,0.0203,nt,nt,nt,nt,nt,nt
COC(=O)c1cc(S(=O)(=O)C(C)C)c(S(C)=O)s1 (stereo unspecified),2.1,nt,-3.9,nt,-5.8,nt,nt,nt,nt,nt,nt,nt
CCOC(=O)C1=C(NC(=S)NC(=O)c2ccccc2)c2ccccc2CC1(C)CC (stereo unspecified),-8.0,0.777,-9.0,70.2*,-4.5,5.59*,?,0.033*,0.0361,0.0151*,?,0.0113
Cc1ccc(CNCC(=O)Nc2ccc(N3CCOCC3)cc2)cc1,1.5,nt,6.2,nt,32.4,0.531,nt,nt,nt,nt,nt,nt
COc1ccc(N2C(=O)C3C(c4ccc(C(=O)O)cc4)NC(Cc4ccccc4)(C(=O)O)C3C2=O)c([N+](=O)[O-])c1 (stereo unspecified),-3.5,0.152,-2.4,8.4,2.6,0.221,nt,nt,nt,nt,nt,nt
Cc1cccc2sc(NNC(=O)C3COc4ccccc4O3)nc12 (stereo unspecified),-3.5,-2.16,2.4,-10.6,4.0,10*,0.00902,0.0431*,0.0334,0.0165*,0.0354*,0.0155*
SMILES,RBBP9 inh,ROMK mod,p47phox inh,WT yeast gro inh,14-3-3 Bad inh,Cl transport mod,KCC2 secondary,KCC2 bumet counter,KCC2 secondary2,HEK counter1,KCC2 retest ouab,HEK293 Tl flux2
O=C(O)CC1(CC(=O)Nc2ccccc2N2CCOCC2)CCCC1,-5.2,nt,8.2,nt,-1.5,-0.869,nt,nt,nt,nt,nt,nt
Cc1ccc(Cn2nnc3c(=O)[nH]c(C4CCN(S(=O)(=O)c5ccc(F)cc5)CC4)nc32)cc1,-6.6,nt,-17.3,-8.7,8.0,-3.03*,0.0173,0.00481,0.0249*,0.00715,0.0145,0.011
COc1cccc(C(=O)NC2=NCCS2)c1,-1.1,nt,-19.0,11.4,-7.3,1.37,nt,nt,nt,nt,nt,nt
O=C(Nc1nc2c(Cl)cccc2s1)c1ccc(Br)o1,-8.6,nt,-7.3,19.1,-119.4,nt,?,0.0267*,0.0326,0.0342*,0.0309*,0.0136*
COC(=O)c1sc(NC(=S)NC(=O)c2ccccc2F)nc1C,0.8,1.15,-9.4,6.8,-13.6,35.8*,0.00794,0.037*,?,0.0331*,0.0402*,0.0216*
OCC1N=C(c2ccccn2)OC1c1ccccc1 (stereo unspecified),3.1,nt,-0.9,-16.5,-6.8,-5.84*,0.00722,0.00703,0.0299,0.00719,0.0204,0.0105*
COCCNC(=S)NC(=O)c1ccc(C(C)(C)C)cc1,5.6,nt,5.1,22.4,-12.8,8.36*,0.00975,0.0246*,0.03,?,0.0192,0.0106
Cc1ccc(N2NC(=O)/C(=C/c3ccc(-c4ccc(Cl)c(C(=O)O)c4)o3)C2=O)cc1C,-0.5,nt,-11.8,-2.4,-0.1,0.168,nt,nt,nt,nt,nt,nt
CC(C)n1c(O)c(N=NC(=O)C2COc3ccccc3O2)c2ccccc21 (stereo unspecified),-5.9,0.887,9.0,51.8,-7.7,10*,0.00808,0.0275*,0.0333,0.0299*,0.0306*,0.0259*
